Laboratory results as given in ChEMBL document CHEMBL4219175, “Synthesis and biological evaluation of aminothiazoles against Histoplasma capsulatum and Cryptococcus neoformans” (Bioorg Med Chem, 2018).
≈ marks a conversion by molar mass, not a printed value.

Key:
[1] = Therapeutic index, ratio of IC50 for mouse P388D1 cells to IC50 for wild type Cryptococcus neoformans serotype A H99; format: toxicity; details: read-out: Ratio IC50
Method in brief: (§1)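 Ratio of P388D1 IC50 (72 h resazurin viability, 80 to 0.3 µM) to yeast IC50 from RPMI/HEPES pH 7.0 broth dilution with A595 turbidity and 4-parameter regression.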

[2] = Therapeutic index, ratio of IC50 for mouse P388D1 cells to IC50 for Histoplasma capsulatum OSU76; format: toxicity; details: read-out: Ratio IC50
[3] = Aqueous solubility of the compound at pH 7; format: physicochemical; details: aqueous medium
[4] = system: Cryptococcus neoformans; experiment: Antifungal activity against fluconazole-resistant Cryptococcus neoformans serotype A TES9 harboring erg11 mutant measured over 4 days; format: functional, organism-based; details: TES9, 96 h
Method in brief: (§2)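 YPD-grown exponential-phase yeasts, hemacytometer-counted, diluted into RPMI buffered to pH 7.0 with 25 mM HEPES (or pH 5.0 with […] for pH comparison) at 2 x 10^3 per well; two-fold series 40 to 0.078 µM, 37 °C, agitated twice daily. A595 followed over 4 days versus DMSO controls; day-3 turbidity fitted by 4-parameter regression for IC50; MIC = growth ≤10% of untreated.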

[5] = system: Cryptococcus neoformans; experiment: Antifungal activity against Cryptococcus neoformans TDY271 after 72 hrs by microdilution assay; format: functional, organism-based; details: TDY271, 72 h
[6] = system: P388D1; experiment: Cytotoxicity against mouse P388D1 cells assessed as reduction in cell viability after 72 hrs by resazurin-based fluorescence assay; details: P388D1, 72 h
Method in brief: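 P388D1 cells in Ham's F-12 + 10% FBS + 2 mM L-glutamine seeded at 5 x 10^3 per well, adhered overnight, exposed to compounds 80 to 0.3 µM for 72 h. Viability read as resorufin fluorescence (530/590 nm) after 0.1 mM resazurin, pre-saturation time points, versus untreated cells; three biological replicates; IC50 by non-linear regression.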

[7] = system: Histoplasma capsulatum; experiment: Antifungal activity against RFP expressing Histoplasma capsulatum infected in LacZ-expressing mouse P388D1 cells incubated for 6 days measured daily by fluorescence assay; format: functional, organism-based
Method in brief: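 LacZ-expressing P388D1 macrophages (3x10^4 per well, adhered 3 h) infected with RFP Histoplasma yeasts at MOI 1:2 for 3 h, medium replaced with F-12 + 10% serum, overnight at 37 °C, then compound gradient added for 6 days. RFP fluorescence (530/590 nm) read daily; day-4 values relative to untreated infected cells fitted by non-linear regression; triplicate.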

[8] = system: Histoplasma capsulatum; experiment: Antifungal activity against Histoplasma capsulatum G217B ATCC 26032 at pH 5 measured over 5 days; format: functional, organism-based; details: G217B ATCC 26032, 120 h
Method in brief: (§3)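 Yeasts pre-grown in HMM (37 °C, 5% CO2) to exponential phase, counted by hemacytometer, diluted into RPMI buffered with 25 mM HEPES (pH 7.0) or 25 mM MOPS (pH 5.0) at 5 x 10^5 per well; two-fold dilutions 40 to 0.078 µM, 37 °C, agitated twice daily. A595 read over 5 days, normalized to DMSO controls; 4-day data fitted by 4-parameter regression for IC50; MIC = ≤10% growth.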

[9] = system: Histoplasma capsulatum; experiment: Antifungal activity against Histoplasma capsulatum G217B ATCC 26032 at pH 7 measured over 5 days; format: functional, organism-based; details: G217B ATCC 26032, 120 h; method in brief: as §3
[10] = Ratio of aqueous solubility at pH 5 to aqueous solubility at pH 7; format: physicochemical; details: buffer
[11] = system: Cryptococcus neoformans; experiment: Antifungal activity against wild type fluconazole-sensitive Cryptococcus neoformans serotype A H99 at pH 7 measured over 4 days; format: functional, organism-based; details: var grubii H99 , 96 h; method in brief: as §2
[12] = system: Histoplasma capsulatum; experiment: Fungistatic activity against Histoplasma capsulatum OSU76 after 2 to 24 hrs by colony forming assay; format: functional, organism-based
[13] = system: Cryptococcus neoformans; experiment: Antifungal activity against wild type fluconazole-sensitive Cryptococcus neoformans serotype A H99 at pH 5 measured over 4 days; format: functional, organism-based; details: var grubii H99 , 96 h; method in brief: as §2
[14] = Aqueous solubility of the compound at pH 5; format: physicochemical; details: aqueous medium
[15] = system: Cryptococcus neoformans; experiment: Antifungal activity against wild-type fluconazole-sensitive Cryptococcus neoformans serotype D B3501 measured over 4 days; format: functional, organism-based; details: B3501, 96 h; method in brief: as §2
[16] = Therapeutic index, ratio of IC50 for mouse P388D1 cells to IC50 for Histoplasma capsulatum G217B ATCC 26032; format: toxicity; details: read-out: Ratio IC50; method in brief: as §1
[17] = system: Cryptococcus neoformans; experiment: Antifungal activity against fluconazole-resistant Cryptococcus neoformans serotype A MRL862 harboring erg11 mutant measured over 4 days; format: functional, organism-based; details: MRL862, 96 h; method in brief: as §2

Structure (SMILES)	selectivity ratio [1]	solubility [3] [µg/mL]	IC50 [6] [µM]	IC50 [8] [µM]	MIC90 [8] [µM]	IC50 [9] [µM]	MIC90 [9] [µM]	Ratio [10]	IC50 [11] [µM]	MIC90 [11] [µM]	IC50 [13] [µM]	MIC90 [13] [µM]	solubility [14] [µg/mL]	selectivity ratio [16]	other results
O=C(Nc1ncc(Cc2cccc3ccccc23)s1)C1CCCCC1	> 60	4 (≈ 11.4 µM)	> 40	6.75	10 (≈ 3.5 µg/mL)	0.48	1.25 (≈ 0.438 µg/mL)	1	0.67	1.25 (≈ 0.438 µg/mL)	3.04	5 (≈ 1.75 µg/mL)	4 (≈ 11.4 µM)	> 83	selectivity ratio [2]: 63; IC50 [4]: 0.2 µM; MIC90 [4]: 0.63 µM (≈ 0.221 µg/mL); IC50 [5]: 1.25 µM; MIC ([7]; 144 h): 2.5 µM (≈ 0.876 µg/mL); IC50 ([7]; P388D1, 144 h): 1.26 µM; IC50 [12]: 0.87 µM; IC50 [15]: 0.18 µM; MIC90 [15]: 0.63 µM (≈ 0.221 µg/mL); IC50 [17]: 0.23 µM; MIC90 [17]: 0.63 µM (≈ 0.221 µg/mL)
O=C(Nc1ncc(Cc2ccnc3ccccc23)s1)C1CCCCC1	5	70 (≈ 199 µM)	13.9	16.8	40 (≈ 14.1 µg/mL)	3.05		1.9	3.24		4.29	10 (≈ 3.51 µg/mL)	130 (≈ 370 µM)	5	
O=C(Nc1ncc(Cc2ccccn2)s1)C1CCCCC1	> 6	340 (≈ 1130 µM)	> 40	> 20	> 40	18.3	40 (≈ 12.1 µg/mL)	1.4	7.17	20 (≈ 6.03 µg/mL)	15.6	> 40	480 (≈ 1590 µM)	> 2	
O=C(CCC1CCCCC1)Nc1ncc(Cc2ccncc2)s1		40 (≈ 121 µM)	> 40	11.1	40 (≈ 13.2 µg/mL)	7.67	20 (≈ 6.59 µg/mL)	3.5	> 20		> 20	> 40	140 (≈ 425 µM)	> 5	
